Values after ≈ are worked out from the molar mass of the structure shown.
Columns and labels:
MCF7 [1] = assay: Effect on SOD level in human MCF7 cells assessed per mg protein at 5 ug/ml after 24 hrs (reference value: 27.61+/- 3.72 U/mg of protein); assay type: functional
MCF7 [2] = assay: Effect on CAT level in human MCF7 cells assessed per mg protein at 5 ug/ml after 24 hrs (reference value: 7.90+/- 0.67 U/mg of protein); assay type: functional
MCF7 [3] = assay: Antiproliferative activity against human MCF7 cells after 24 hrs by MTT assay; assay type: functional, cell-based; conditions: for IC50: MCF7, 24 h
Method in brief: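 MCF-7 cells (DMEM, 10% heat-inactivated FCS, penicillin/streptomycin, 37 °C, 5% CO2) plated at 0.65 × 10⁵ cells/well and given 24 h to attach. Exposed to compound or cisplatin at 2, 5, 10 or 20 µg/ml for 24 h at 37 °C. MTT added for 4 h, formazan dissolved in DMSO, absorbance read at 570 nm. Viability taken relative to untreated cells and IC50 derived.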

MCF7 [4] = assay: Increase in hydrogen peroxide level in human MCF7 cells; assay type: functional, cell-based
MCF7 [5] = assay: Effect on glutathione peroxidase level in human MCF7 cells assessed per mg protein at 10 ug/ml after 24 hrs (reference value: 11.20 +/- 1.36 U/mg of protein); assay type: functional
MCF7 [6] = assay: Effect on DNA level in human MCF7 cells assessed per 10 '6 cells at 5 ug/ml after 24 hrs (reference value: 6.80 +/- 0.70 ug/10^6 cells); assay type: functional
Method in brief: (§1)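 After 24 h exposure of MCF-7 cells to compound at 2, 5, 10 or 20 µg/ml at 37 °C, nucleic acids were precipitated from cell homogenates. DNA was extracted and assayed by the Zhou et al. method, and RNA by a kit-derived procedure. Results given per 10⁶ cells as means ± S.E. of four experiments versus untreated control.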

MCF7 [7] = assay: Effect on CAT level in human MCF7 cells assessed per mg protein at 2 ug/ml after 24 hrs (reference value: 7.90+/- 0.67 U/mg of protein); assay type: functional
MCF7 [8] = assay: Effect on RNA level in human MCF7 cells assessed per 10 '6 cells at 2 ug/ml after 24 hrs (reference value: 11.50 +/- 0.70 ug/10^6 cells); assay type: functional; method in brief: as §1
MCF7 [9] = assay: Effect on glutathione peroxidase level in human MCF7 cells assessed per mg protein at 2 ug/ml after 24 hrs (reference value: 11.20 +/- 1.36 U/mg of protein); assay type: functional
MCF7 [10] = assay: Effect on glutathione level in human MCF7 cells assessed per mg protein at 2 ug/ml by Ellman method after 24 hrs (reference value: 39.82 +/- 4.20 nmol/mg of protein); assay type: functional
MCF7 [11] = assay: Decrease in DNA level in human MCF7 cells assessed per 10 '6 cells after 24 hrs relative to control; assay type: functional, cell-based; method in brief: as §1
MCF7 [12] = assay: Effect on glutathione level in human MCF7 cells assessed per mg protein at 5 ug/ml by Ellman method after 24 hrs (reference value: 39.82 +/- 4.20 nmol/mg of protein); assay type: functional
MCF7 [13] = assay: Effect on RNA level in human MCF7 cells assessed per 10 '6 cells at 20 ug/ml after 24 hrs (reference value: 11.50 +/- 0.70 ug/10^6 cells); assay type: functional; method in brief: as §1
MCF7 [14] = assay: Effect on CAT level in human MCF7 cells assessed per mg protein at 20 ug/ml after 24 hrs (reference value: 7.90+/- 0.67 U/mg of protein); assay type: functional
MCF7 [15] = assay: Effect on hydrogen peroxide level in human MCF7 cells assessed per mg protein at 5 ug/ml by Wolf's method after 24 hrs (reference value: 12.50 +/- 1.54 nmol/mg of protein); assay type: functional
MCF7 [16] = assay: Effect on hydrogen peroxide level in human MCF7 cells assessed per mg protein at 10 ug/ml by Wolf's method after 24 hrs (reference value: 12.50 +/- 1.54 nmol/mg of protein); assay type: functional
MCF7 [17] = assay: Effect on glutathione peroxidase level in human MCF7 cells assessed per mg protein at 5 ug/ml after 24 hrs (reference value: 11.20 +/- 1.36 U/mg of protein); assay type: functional
MCF7 [18] = assay: Effect on SOD level in human MCF7 cells assessed per mg protein at 20 ug/ml after 24 hrs (reference value: 27.61+/- 3.72 U/mg of protein); assay type: functional
MCF7 [19] = assay: Effect on SOD level in human MCF7 cells assessed per mg protein at 10 ug/ml after 24 hrs (reference value: 27.61+/- 3.72 U/mg of protein); assay type: functional
MCF7 [20] = assay: Effect on glutathione level in human MCF7 cells assessed per mg protein at 20 ug/ml by Ellman method after 24 hrs (reference value: 39.82 +/- 4.20 nmol/mg of protein); assay type: functional
MCF7 [21] = assay: Effect on SOD level in human MCF7 cells assessed per mg protein at 2 ug/ml after 24 hrs (reference value: 27.61+/- 3.72 U/mg of protein); assay type: functional
MCF7 [22] = assay: Increase in SOD level in human MCF7 cells; assay type: functional, cell-based
MCF7 [23] = assay: Effect on glutathione peroxidase level in human MCF7 cells assessed per mg protein at 20 ug/ml after 24 hrs (reference value: 11.20 +/- 1.36 U/mg of protein); assay type: functional
MCF7 [24] = assay: Decrease in glutathione peroxidase level in human MCF7 cells; assay type: functional, cell-based
MCF7 [25] = assay: Effect on RNA level in human MCF7 cells assessed per 10 '6 cells at 5 ug/ml after 24 hrs (reference value: 11.50 +/- 0.70 ug/10^6 cells); assay type: functional; method in brief: as §1
MCF7 [26] = assay: Effect on hydrogen peroxide level in human MCF7 cells assessed per mg protein at 2 ug/ml by Wolf's method after 24 hrs (reference value: 12.50 +/- 1.54 nmol/mg of protein); assay type: functional
MCF7 [27] = assay: Effect on CAT level in human MCF7 cells assessed per mg protein at 10 ug/ml after 24 hrs (reference value: 7.90+/- 0.67 U/mg of protein); assay type: functional
MCF7 [28] = assay: Effect on DNA level in human MCF7 cells assessed per 10 '6 cells at 20 ug/ml after 24 hrs (reference value: 6.80 +/- 0.70 ug/10^6 cells); assay type: functional; method in brief: as §1
MCF7 [29] = assay: Effect on DNA level in human MCF7 cells assessed per 10 '6 cells at 2 ug/ml after 24 hrs (reference value: 6.80 +/- 0.70 ug/10^6 cells); assay type: functional; method in brief: as §1
MCF7 [30] = assay: Effect on hydrogen peroxide level in human MCF7 cells assessed per mg protein at 20 ug/ml by Wolf's method after 24 hrs (reference value: 12.50 +/- 1.54 nmol/mg of protein); assay type: functional
MCF7 [31] = assay: Decrease in CAT level in human MCF7 cells; assay type: functional, cell-based
MCF7 [32] = assay: Decrease in glutathione level in human MCF7 cells; assay type: functional, cell-based
MCF7 [33] = assay: Effect on RNA level in human MCF7 cells assessed per 10 '6 cells at 10 ug/ml after 24 hrs (reference value: 11.50 +/- 0.70 ug/10^6 cells); assay type: functional; method in brief: as §1
MCF7 [34] = assay: Effect on DNA level in human MCF7 cells assessed per 10 '6 cells at 10 ug/ml after 24 hrs (reference value: 6.80 +/- 0.70 ug/10^6 cells); assay type: functional; method in brief: as §1
MCF7 [35] = assay: Effect on glutathione level in human MCF7 cells assessed per mg protein at 10 ug/ml by Ellman method after 24 hrs (reference value: 39.82 +/- 4.20 nmol/mg of protein); assay type: functional
MCF7 [36] = assay: Decrease in RNA level in human MCF7 cells assessed per 10 '6 cells after 24 hrs relative to control; assay type: functional, cell-based; method in brief: as §1

Row | Structure (SMILES) | Activity (MCF7 [1]) [U/mg protein] | Activity (MCF7 [2]) [U/mg protein] | Activity (MCF7 [3]) | IC50 (MCF7 [3]) [µg/mL] | Activity (MCF7 [4]) | Activity (MCF7 [5]) [U/mg protein] | Activity (MCF7 [6]) [µg/10^6 cells] | Activity (MCF7 [7]) [U/mg protein] | Activity (MCF7 [8]) [µg/10^6 cells] | Activity (MCF7 [9]) [U/mg protein] | Activity (MCF7 [10]) [nmol] | Activity (MCF7 [11]) | Activity (MCF7 [12]) [nmol] | Activity (MCF7 [13]) [µg/10^6 cells] | Activity (MCF7 [14]) [U/mg protein] | Activity (MCF7 [15]) [nmol] | Activity (MCF7 [16]) [nmol] | Activity (MCF7 [17]) [U/mg protein] | Activity (MCF7 [18]) [U/mg protein] | Activity (MCF7 [19]) [U/mg protein] | other results
1 | Cc1nc(-n2ncc3c(Cl)ncnc32)c2c3c(sc2n1)CCc1ccccc1-3 | 90.6 | 4.9 | Dose-dependent effect | 7 (≈ 17.3 µM) | Dose-dependent effect | 7 | 4.46 | 5.8 | 8.75 | 8 | 35.8 | Dose-dependent effect | 29.5 | 6.5 | 3.65 | 25.45 | 37.85 | 7.6 | 201 | 160 | Activity (MCF7 [20]): 25 nmol; Activity (MCF7 [21]): 80.2 U/mg protein; Activity (MCF7 [22]): Dose-dependent effect; Activity (MCF7 [23]): 6.7 U/mg protein; Activity (MCF7 [24]): Dose-dependent effect; Activity (MCF7 [25]): 7.5 µg/10^6 cells; Activity (MCF7 [26]): 28.23 nmol; Activity (MCF7 [27]): 4.2 U/mg protein; Activity (MCF7 [28]): 3.85 µg/10^6 cells; Activity (MCF7 [29]): 4.85 µg/10^6 cells; Activity (MCF7 [30]): 52.33 nmol; Activity (MCF7 [31]): Dose-dependent effect; Activity (MCF7 [32]): Dose-dependent effect; Activity (MCF7 [33]): 6.7 µg/10^6 cells; Activity (MCF7 [34]): 4 µg/10^6 cells; Activity (MCF7 [35]): 27.2 nmol; Activity (MCF7 [36]): Dose-dependent effect
2 | Cc1nc(-n2ncc3c(=O)[nH]cnc32)c2c3c(sc2n1)CCc1ccccc1-3 | 126 | 3.6 | Dose-dependent effect | 4.4 (≈ 11.4 µM) | Dose-dependent effect | 3.11 | 3.8 | 4 | 7.6 | 6.9 | 27.9 | Dose-dependent effect | 18.66 | 5.25 | 2.3 | 40.6 | 52 | 5.5 | 290 | 240 | Activity (MCF7 [20]): 16 nmol; Activity (MCF7 [21]): 95.6 U/mg protein; Activity (MCF7 [22]): Dose-dependent effect; Activity (MCF7 [23]): 2.65 U/mg protein; Activity (MCF7 [24]): Dose-dependent effect; Activity (MCF7 [25]): 6.4 µg/10^6 cells; Activity (MCF7 [26]): 32 nmol; Activity (MCF7 [27]): 2.8 U/mg protein; Activity (MCF7 [28]): 2.7 µg/10^6 cells; Activity (MCF7 [29]): 4.2 µg/10^6 cells; Activity (MCF7 [30]): 60.3 nmol; Activity (MCF7 [31]): Dose-dependent effect; Activity (MCF7 [32]): Dose-dependent effect; Activity (MCF7 [33]): 5.81 µg/10^6 cells; Activity (MCF7 [34]): 3 µg/10^6 cells; Activity (MCF7 [35]): 17.7 nmol; Activity (MCF7 [36]): Dose-dependent effect
3 | Cc1nc(-n2ncc3c(S[C@@H]4O[C@H](CO)[C@@H](O)[C@H]4O)ncnc32)c2c3c(sc2n1)CCc1ccccc1-3 | 80.2 | 6 | Dose-dependent effect | 9.4 (≈ 17.6 µM) | Dose-dependent effect | 6 | 5.16 | 6.85 | 9.5 | 9 | 43.35 | Dose-dependent effect | 40.12 | 7.22 | 5.35 | 28.45 | 35.85 | 6.6 | 161 | 110 | Activity (MCF7 [20]): 30 nmol; Activity (MCF7 [21]): 70.4 U/mg protein; Activity (MCF7 [22]): Dose-dependent effect; Activity (MCF7 [23]): 5.4 U/mg protein; Activity (MCF7 [24]): Dose-dependent effect; Activity (MCF7 [25]): 8.9 µg/10^6 cells; Activity (MCF7 [26]): 21.23 nmol; Activity (MCF7 [27]): 5.7 U/mg protein; Activity (MCF7 [28]): 4.45 µg/10^6 cells; Activity (MCF7 [29]): 5.35 µg/10^6 cells; Activity (MCF7 [30]): 40.33 nmol; Activity (MCF7 [31]): Dose-dependent effect; Activity (MCF7 [32]): Dose-dependent effect; Activity (MCF7 [33]): 7.7 µg/10^6 cells; Activity (MCF7 [34]): 4.86 µg/10^6 cells; Activity (MCF7 [35]): 33.11 nmol; Activity (MCF7 [36]): Dose-dependent effect

— ChEMBL document CHEMBL1759915, “Synthesis and anticancer effects of some novel pyrazolo[3,4-d]pyrimidine derivatives by generating reactive oxygen species in human breast adenocarcinoma cells” (Eur J Med Chem, 2011)
